In BindingDB's records for doi:10.1021/jm00104a019 (Searle Research & Development, 1993) one finds IC50 data, which are given here for four molecules.

Where a SMILES comes first, the peptide text is derived from it.

This assay deals with Integrin alpha-IIb/beta-3 (Homo sapiens, UniProt P08514+P05106). The assay is described as follows: Inhibition of platelet aggregation (PRP). In outline:
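Aggregation of platelets in platelet-rich plasma was induced with ADP, and inhibition of this aggregation was measured.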

Chain of Integrin alpha-IIb/beta-3 (P05106 27-788 limits assumed): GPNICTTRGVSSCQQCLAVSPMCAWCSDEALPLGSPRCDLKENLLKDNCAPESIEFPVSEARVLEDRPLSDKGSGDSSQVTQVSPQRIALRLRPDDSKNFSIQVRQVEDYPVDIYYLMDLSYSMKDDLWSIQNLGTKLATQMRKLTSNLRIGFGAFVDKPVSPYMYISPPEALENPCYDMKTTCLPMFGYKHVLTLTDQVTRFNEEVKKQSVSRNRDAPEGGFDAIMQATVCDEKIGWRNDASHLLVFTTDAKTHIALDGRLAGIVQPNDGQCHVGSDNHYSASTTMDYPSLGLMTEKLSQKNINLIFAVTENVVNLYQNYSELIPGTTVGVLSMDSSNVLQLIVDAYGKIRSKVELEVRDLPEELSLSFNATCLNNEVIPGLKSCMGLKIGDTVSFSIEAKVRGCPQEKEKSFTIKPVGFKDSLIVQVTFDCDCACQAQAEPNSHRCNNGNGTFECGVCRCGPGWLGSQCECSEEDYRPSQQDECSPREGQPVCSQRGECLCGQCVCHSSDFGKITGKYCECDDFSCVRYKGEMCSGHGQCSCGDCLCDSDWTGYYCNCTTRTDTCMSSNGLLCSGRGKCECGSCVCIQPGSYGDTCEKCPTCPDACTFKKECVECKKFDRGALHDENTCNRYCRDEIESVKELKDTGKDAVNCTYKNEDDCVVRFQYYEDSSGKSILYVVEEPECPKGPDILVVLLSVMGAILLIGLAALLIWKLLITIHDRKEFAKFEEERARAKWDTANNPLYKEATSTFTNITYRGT
Chain of Integrin alpha-IIb/beta-3 (P08514 32-887 limits assumed): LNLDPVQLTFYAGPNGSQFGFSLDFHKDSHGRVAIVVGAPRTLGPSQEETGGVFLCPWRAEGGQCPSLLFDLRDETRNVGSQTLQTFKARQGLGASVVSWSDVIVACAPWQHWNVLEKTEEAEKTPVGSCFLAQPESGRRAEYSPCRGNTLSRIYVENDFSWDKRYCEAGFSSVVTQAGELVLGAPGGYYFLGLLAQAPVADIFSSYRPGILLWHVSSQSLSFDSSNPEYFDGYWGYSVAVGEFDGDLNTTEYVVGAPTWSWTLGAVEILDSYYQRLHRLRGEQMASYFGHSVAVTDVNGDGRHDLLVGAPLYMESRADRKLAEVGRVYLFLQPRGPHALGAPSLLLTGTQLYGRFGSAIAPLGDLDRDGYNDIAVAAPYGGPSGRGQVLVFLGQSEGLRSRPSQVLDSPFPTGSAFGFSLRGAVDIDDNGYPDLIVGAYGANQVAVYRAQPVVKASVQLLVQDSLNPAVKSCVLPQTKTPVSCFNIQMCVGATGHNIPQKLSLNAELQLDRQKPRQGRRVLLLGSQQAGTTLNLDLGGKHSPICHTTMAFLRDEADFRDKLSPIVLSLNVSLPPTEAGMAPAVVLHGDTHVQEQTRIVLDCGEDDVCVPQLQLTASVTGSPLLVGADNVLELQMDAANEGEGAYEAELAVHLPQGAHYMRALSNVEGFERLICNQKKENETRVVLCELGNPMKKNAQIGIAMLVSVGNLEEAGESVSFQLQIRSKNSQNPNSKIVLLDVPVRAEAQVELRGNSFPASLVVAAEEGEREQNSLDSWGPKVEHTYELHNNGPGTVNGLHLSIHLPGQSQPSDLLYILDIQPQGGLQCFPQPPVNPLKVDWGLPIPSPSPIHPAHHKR
Chain of Integrin alpha-IIb/beta-3 (P08514 891-1039 limits assumed): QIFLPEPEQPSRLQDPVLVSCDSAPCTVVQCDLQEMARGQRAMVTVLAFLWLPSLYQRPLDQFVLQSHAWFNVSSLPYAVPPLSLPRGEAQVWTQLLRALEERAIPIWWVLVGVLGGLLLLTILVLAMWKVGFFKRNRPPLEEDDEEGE

What is called IC50 is the concentration that gives 50% inhibition. A higher IC50 goes with weaker potency. Turning to `N=C(N)NCCCCCCCC(=O)N[C@@H](CC(=O)O)C(=O)NCCc1ccccc1`, the IC50 was 60 µM.

The molecule `NC(N)=NCCC[C@H](N)C(=O)NCC(=O)N[C@@H](CC(=O)O)C(=O)N[C@@H](Cc1ccccc1)C(=O)O` (H-RGDF-OH) gave an IC50 of 40 µM. This IC50 lies about 1.5-fold lower than the previous one.

As to `N=C(N)NCCCCCCCC(=O)N[C@@H](CC(=O)O)C(=O)N[C@@H](Cc1ccccc1)C(=O)O` [N-(1-Carboxy-2-phenyl-ethyl)-3-[8-(diaminomethyl-amino)-octanoylamino]-succinamic acid], the IC50 is 1.6 µM. Against the preceding molecule, the IC50 is about 25-fold lower.

`N=C(N)NCCCCCCCC(=O)N[C@@H](CC(=O)O)C(=O)N[C@@H](Cc1ccccc1)c1nnn[nH]1` had an IC50 of 4 µM. This IC50 is about 2.5-fold higher than that of the molecule before.
